Measurements taken from ChEMBL document CHEMBL1148376, “Synthesis, monoamine transporter binding properties, and behavioral pharmacology of a series of 3beta-(substituted phenyl)-2beta-(3'-substituted isoxazol-5-yl)tropanes” (J Med Chem, 2004).

What was measured:
[1] = target: Sodium-dependent dopamine transporter (Rattus norvegicus, UniProt P23977); assay: Inhibitory concentration required to inhibit dopamine transporter DAT was determined by using [3H]WIN-35428 radioligand
Procedure, shortened: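 Competition binding at the DAT with 0.5 nM [3H]WIN35,428 (final concentration). Other procedures follow earlier published methods.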

Mus musculus [2] = assay: Percent change in locomotor activity in mice at 3 mg/kg i.p. in 1 h.; type: functional; settings: route intraperitoneal
Procedure, shortened: (§1)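 Mice habituated 1/2 h to photocell activity chambers, then injected ip with compound homogenized in 0.5% methyl cellulose (10 mL/kg); vehicle controls; N = 5 or 6 per dose. Photobeam interruptions recorded in 10-min bins for 4 h, grouped into 1-h bins; one-way ANOVA with Newman-Keuls post hoc test (p < 0.05).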

Mus musculus [3] = assay: Percent change in locomotor activity in mice at 3 mg/kg i.p. in 2 h.; type: functional; settings: route intraperitoneal; procedure, shortened: as §1
Mus musculus [4] = assay: Percent change in locomotor activity in mice at 3 mg/kg i.p. in 3 h.; type: functional; settings: route intraperitoneal; procedure, shortened: as §1
Mus musculus [5] = assay: Percent change in locomotor activity in mice at 3 mg/kg i.p. in 4 h.; type: functional; settings: route intraperitoneal; procedure, shortened: as §1
Mus musculus [6] = assay: Percent change from vehicle in locomotor activity in mice at 0.3 mg/kg (ip) in 1 h; type: functional
Mus musculus [7] = assay: Percent change from vehicle in locomotor activity in mice at 0.3 mg/kg (ip) in 2 h; type: functional
Mus musculus [8] = assay: Percent change from vehicle in locomotor activity in mice at 0.3 mg/kg (ip) in 3 h; type: functional
Mus musculus [9] = assay: Percent change from vehicle in locomotor activity in mice at 0.3 mg/kg (ip) in 4 h; type: functional
Mus musculus [10] = assay: Percent change in locomotor activity in mice at 1 mg/kg i.p. in 1 h.; type: functional; settings: route intraperitoneal
Mus musculus [11] = assay: Percent change in locomotor activity in mice at 1 mg/kg i.p. in 2 h.; type: functional; settings: route intraperitoneal; procedure, shortened: as §1
Mus musculus [12] = assay: Percent change locomotor activity in mice at 1 mg/kg i.p. in 3 h.; type: functional; settings: route intraperitoneal; procedure, shortened: as §1
Mus musculus [13] = assay: Percent change in locomotor activity in mice at 1 mg/kg i.p. in 4 h.; type: functional; settings: route intraperitoneal; procedure, shortened: as §1
Mus musculus [14] = organism: Mus musculus; assay: Effective dose for locomotor activity in mice in the peak hour.; type: functional
Mus musculus [15] = organism: Mus musculus; assay: Hour 1 ratio to cocaine was determined for locomotor activity in mice; type: functional
[16] = target: T1, Norepinephrine transporter (Rattus norvegicus, UniProt Q9WTR4); assay: Binding affinity towards norepinephrine transporter was determined using [3H]nisoxetine radioligand.
T1 sequence (Q9WTR4 whole entry): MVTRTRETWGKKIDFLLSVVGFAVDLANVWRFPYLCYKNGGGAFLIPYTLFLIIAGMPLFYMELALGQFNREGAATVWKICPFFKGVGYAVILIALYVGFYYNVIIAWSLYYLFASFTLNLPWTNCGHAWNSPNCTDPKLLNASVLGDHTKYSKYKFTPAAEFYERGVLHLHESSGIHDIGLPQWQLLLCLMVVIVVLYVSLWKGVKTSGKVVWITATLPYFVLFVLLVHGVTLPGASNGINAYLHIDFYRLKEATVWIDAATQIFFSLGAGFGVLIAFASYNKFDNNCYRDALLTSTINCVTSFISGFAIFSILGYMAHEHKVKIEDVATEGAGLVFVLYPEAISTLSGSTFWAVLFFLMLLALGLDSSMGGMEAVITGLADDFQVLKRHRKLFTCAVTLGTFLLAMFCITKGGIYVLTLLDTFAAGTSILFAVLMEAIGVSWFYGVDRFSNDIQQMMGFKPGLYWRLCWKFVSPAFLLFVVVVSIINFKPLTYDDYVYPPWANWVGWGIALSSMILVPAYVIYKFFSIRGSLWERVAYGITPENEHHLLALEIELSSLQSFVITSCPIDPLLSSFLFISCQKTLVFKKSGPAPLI
Procedure, shortened: (§2)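 Competition binding at the NET with 0.5 nM [3H]nisoxetine (final concentration). Other procedures follow earlier published methods.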

[17] = target: T1, Norepinephrine transporter; assay: Inhibition of norepinephrine transporter (NET) determined using [3H]nisoxetine radioligand.; procedure, shortened: as §2
Rattus norvegicus [18] = assay: Drug discrimination effect of compound in rats, expressed as percent of rats choosing the cocaine lever at dose 0.3 mg/kg (ip); type: functional
Rattus norvegicus [19] = assay: Drug discrimination effect of compound in rats, expressed as percent of rats choosing the cocaine lever at dose 1 mg/kg (ip); type: functional
Rattus norvegicus [20] = assay: Drug discrimination effect of compound in rats, expressed as percent of rats choosing the cocaine lever at dose 1.7 mg/kg (ip); type: functional
Rattus norvegicus [21] = assay: Effective dose for drug discrimination effect in rat (ip); type: functional
Procedure, shortened: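 Cocaine-trained rat drug discrimination, FR10, 10-min sessions. Compound in 0.5% methyl cellulose given ip 15 min before session, usually to 7-8 rats per dose. Doses were raised from ≤20% to ≥80% cocaine-lever choice, capped at 30 mg/kg, >50% loss of pressing, or side effects.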

[22] = target: T2, Sodium-dependent serotonin transporter (Rattus norvegicus, UniProt P31652); assay: Binding affinity towards serotonin transporter 5-HTT was determined using [3H]paroxetine radioligand.
T2 sequence (P31652 whole entry): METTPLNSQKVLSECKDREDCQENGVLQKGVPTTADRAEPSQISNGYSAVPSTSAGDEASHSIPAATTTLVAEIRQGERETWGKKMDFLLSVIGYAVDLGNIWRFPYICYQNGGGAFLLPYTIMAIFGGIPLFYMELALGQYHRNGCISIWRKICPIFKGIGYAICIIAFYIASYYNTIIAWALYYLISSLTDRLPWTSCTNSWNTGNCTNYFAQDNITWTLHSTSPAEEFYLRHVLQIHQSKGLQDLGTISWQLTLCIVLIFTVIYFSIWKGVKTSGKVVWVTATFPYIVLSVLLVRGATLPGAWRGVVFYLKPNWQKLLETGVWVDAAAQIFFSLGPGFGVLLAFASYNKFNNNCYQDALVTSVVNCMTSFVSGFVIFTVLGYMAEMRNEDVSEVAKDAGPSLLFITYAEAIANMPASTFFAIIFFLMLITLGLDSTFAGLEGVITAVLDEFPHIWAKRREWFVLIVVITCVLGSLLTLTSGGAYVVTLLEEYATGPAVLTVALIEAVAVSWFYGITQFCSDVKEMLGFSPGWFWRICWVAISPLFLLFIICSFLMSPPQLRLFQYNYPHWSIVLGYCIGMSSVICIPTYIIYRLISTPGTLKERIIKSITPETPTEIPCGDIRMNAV
Procedure, shortened: (§3)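 Competition binding at the 5-HTT with 0.2 nM [3H]paroxetine (final concentration). Other procedures follow earlier published methods.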

[23] = target: T2, Sodium-dependent serotonin transporter; assay: Inhibitory concentration required to inhibit serotonin transporter 5-HTT was determined by using [3H]paroxetine radioligand; procedure, shortened: as §3
Rattus norvegicus [24] = assay: Drug discrimination effect of compound in rats, expressed as percent of rats choosing the cocaine lever at dose 0.56 mg/kg (ip); type: functional
Rattus norvegicus [25] = assay: Drug discrimination effect of compound in rats, expressed as percent of rats choosing the cocaine lever at dose 0.1 mg/kg (ip); type: functional
Rattus norvegicus [26] = assay: Drug discrimination effect of compound in rats, expressed as percent of rats choosing the cocaine lever at dose 0.17 mg/kg (ip); type: functional
Mus musculus [27] = assay: Percent change from vehicle in locomotor activity in mice at 0.1 mg/kg (ip) in 1 h; type: functional
Mus musculus [28] = assay: Percent change from vehicle in locomotor activity in mice at 0.1 mg/kg (ip) in 2 h; type: functional
Mus musculus [29] = assay: Percent change from vehicle in locomotor activity in mice at 0.1 mg/kg (ip) in 3 h; type: functional
Mus musculus [30] = assay: Percent change from vehicle in locomotor activity in mice at 0.1 mg/kg (ip) in 4 h; type: functional
Mus musculus [31] = assay: Percent change from vehicle in locomotor activity in mice at 30 mg/kg (ip) in 1 h; type: functional
Mus musculus [32] = assay: Percent change from vehicle in locomotor activity in mice at 30 mg/kg (ip) in 2 h; type: functional
Mus musculus [33] = assay: Percent change from vehicle in locomotor activity in mice at 30 mg/kg (ip) in 3 h; type: functional
Mus musculus [34] = assay: Percent change from vehicle in locomotor activity in mice at 30 mg/kg (ip) in 4 h; type: functional
Mus musculus [35] = assay: Percent change from vehicle in locomotor activity in mice at 10 mg/kg (ip) in 1 h; type: functional
Mus musculus [36] = assay: Percent change from vehicle in locomotor activity in mice at 10 mg/kg (ip) in 2 h; type: functional
Mus musculus [37] = assay: Percent change from vehicle in locomotor activity in mice at 10 mg/kg (ip) in 3 h; type: functional
Mus musculus [38] = assay: Percent change from vehicle in locomotor activity in mice at 10 mg/kg (ip) in 4 h; type: functional
Rattus norvegicus [39] = assay: Drug discrimination effect of compound in rats, expressed as percent of rats choosing the cocaine lever at dose 10 mg/kg (ip); type: functional
Rattus norvegicus [40] = assay: Drug discrimination effect of compound in rats, expressed as percent of rats choosing the cocaine lever at dose 17 mg/kg (ip); type: functional
Rattus norvegicus [41] = assay: Drug discrimination effect of compound in rats, expressed as percent of rats choosing the cocaine lever at dose 5.6 mg/kg (ip); type: functional

Sequence of Sodium-dependent dopamine transporter (P23977 whole entry): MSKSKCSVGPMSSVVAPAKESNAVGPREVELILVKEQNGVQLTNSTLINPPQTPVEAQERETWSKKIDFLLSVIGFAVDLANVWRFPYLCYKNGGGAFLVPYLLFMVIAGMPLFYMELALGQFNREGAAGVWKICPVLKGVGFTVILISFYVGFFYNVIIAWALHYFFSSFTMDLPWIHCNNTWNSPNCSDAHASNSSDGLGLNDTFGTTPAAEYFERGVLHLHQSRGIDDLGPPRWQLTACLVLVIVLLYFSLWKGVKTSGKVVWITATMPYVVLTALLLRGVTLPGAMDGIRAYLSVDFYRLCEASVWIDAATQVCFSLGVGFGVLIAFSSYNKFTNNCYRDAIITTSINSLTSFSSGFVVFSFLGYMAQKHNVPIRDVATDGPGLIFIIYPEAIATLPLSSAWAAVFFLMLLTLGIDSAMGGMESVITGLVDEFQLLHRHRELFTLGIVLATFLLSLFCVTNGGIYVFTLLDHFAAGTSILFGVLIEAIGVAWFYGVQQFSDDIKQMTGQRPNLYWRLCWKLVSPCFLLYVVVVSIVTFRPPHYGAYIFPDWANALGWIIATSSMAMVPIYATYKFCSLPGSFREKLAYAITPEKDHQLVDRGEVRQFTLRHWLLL

## CCc1cc(C2C(c3ccc(C)cc3)CC3CCC2N3C)on1 (stereo not given)
[1]
  IC50: 0.00162 µM
Mus musculus [2]
  Change: 613%
Mus musculus [3]
  Change: 893%
Mus musculus [4]
  Change: 725%
Mus musculus [5]
  Change: 81%
Mus musculus [6]
  Change: 34%
Mus musculus [7]
  Change: 99%
Mus musculus [8]
  Change: 173%
Mus musculus [9]
  Change: -72%
Mus musculus [10]
  Change: 449%
Mus musculus [11]
  Change: 489%
Mus musculus [12]
  Change: 222%
Mus musculus [13]
  Change: 48%
Mus musculus [14]
  ED50: 0.9 mg/kg
Mus musculus [15]
  Ratio: 1.4
[16]
  Ki: 0.18 µM
[17]
  IC50: 0.299 µM
Rattus norvegicus [18]
  Drug discrimination effect: 0%
Rattus norvegicus [19]
  Drug discrimination effect: 75%
Rattus norvegicus [20]
  Drug discrimination effect: 100%
Rattus norvegicus [21]
  ED50: 0.82 mg/kg
[22]
  Ki: 0.582 µM
[23]
  IC50: 6.4 µM
Rattus norvegicus [24]
  Drug discrimination effect: 14%

## Cc1ccc(C2CC3CCC(C2c2cc(C)no2)N3C)cc1 (stereo not given)
[1]
  IC50: 0.00093 µM
Mus musculus [2]
  Change: 478%
Mus musculus [3]
  Change: 552%
Mus musculus [4]
  Change: 986%
Mus musculus [5]
  Change: 221%
Mus musculus [6]
  Change: 140%
Mus musculus [7]
  Change: 156%
Mus musculus [8]
  Change: 75%
Mus musculus [9]
  Change: 48%
Mus musculus [10]
  Change: 341%
Mus musculus [11]
  Change: 413%
Mus musculus [12]
  Change: 392%
Mus musculus [13]
  Change: 78%
Mus musculus [14]
  ED50: 1.1 mg/kg
Mus musculus [15]
  Ratio: 1.1
[16]
  Ki: 0.153 µM
[17]
  IC50: 0.254 µM
Rattus norvegicus [25]
  Drug discrimination effect: 13%
Rattus norvegicus [26]
  Drug discrimination effect: 0%
Rattus norvegicus [18]
  Drug discrimination effect: 83%
Rattus norvegicus [21]
  ED50: 0.28 mg/kg
[22]
  Ki: 0.348 µM

## Cc1cc(C2C(c3ccc(Cl)cc3)CC3CCC2N3C)on1 (stereo not given)
[1]
  IC50: 0.00059 µM
Mus musculus [27]
  Change: 48%
Mus musculus [28]
  Change: 92%
Mus musculus [29]
  Change: 38%
Mus musculus [6]
  Change: 354%
Mus musculus [7]
  Change: 526%
Mus musculus [8]
  Change: 735%
Mus musculus [9]
  Change: 392%
Mus musculus [10]
  Change: 543%
Mus musculus [11]
  Change: 434%
Mus musculus [12]
  Change: 926%
Mus musculus [13]
  Change: 981%
Mus musculus [14]
  ED50: 0.2 mg/kg
Mus musculus [15]
  Ratio: 1.2
[16]
  Ki: 0.109 µM
[17]
  IC50: 0.181 µM
Rattus norvegicus [25]
  Drug discrimination effect: 0%
Rattus norvegicus [26]
  Drug discrimination effect: 25%
Rattus norvegicus [18]
  Drug discrimination effect: 88%
Rattus norvegicus [21]
  ED50: 0.21 mg/kg
[22]
  Ki: 0.052 µM
[23]
  IC50: 0.572 µM
Mus musculus [30]
  Change: -23%

## CCc1cc(C2C(c3ccc(Cl)cc3)CC3CCC2N3C)on1 (stereo not given)
[1]
  IC50: 0.0005 µM
Mus musculus [27]
  Change: 82%
Mus musculus [28]
  Change: 224%
Mus musculus [29]
  Change: 184%
Mus musculus [6]
  Change: 284%
Mus musculus [7]
  Change: 505%
Mus musculus [8]
  Change: 224%
Mus musculus [9]
  Change: 208%
Mus musculus [10]
  Change: 954%
Mus musculus [11]
  Change: 1900%
Mus musculus [12]
  Change: 1708%
Mus musculus [13]
  Change: 778%
Mus musculus [14]
  ED50: 0.4 mg/kg
Mus musculus [15]
  Ratio: 2.1
[16]
  Ki: 0.072 µM
[17]
  IC50: 0.12 µM
Rattus norvegicus [18]
  Drug discrimination effect: 0%
Rattus norvegicus [19]
  Drug discrimination effect: 71%
Rattus norvegicus [21]
  ED50: 0.48 mg/kg
[22]
  Ki: 0.281 µM
[23]
  IC50: 3.09 µM
Mus musculus [30]
  Change: 103%
Rattus norvegicus [24]
  Drug discrimination effect: 75%

## Cc1ccc(C2CC3CCC(C2c2cc(-c4ccc(F)cc4)no2)N3C)cc1 (stereo not given)
[1]
  IC50: 0.00645 µM
Mus musculus [2]
  Change: 105%
Mus musculus [3]
  Change: 80%
Mus musculus [4]
  Change: 148%
Mus musculus [5]
  Change: 140%
Mus musculus [31]
  Change: 192%
Mus musculus [32]
  Change: 383%
Mus musculus [33]
  Change: 387%
Mus musculus [34]
  Change: 179%
Mus musculus [35]
  Change: 117%
Mus musculus [36]
  Change: 268%
Mus musculus [37]
  Change: 84%
Mus musculus [38]
  Change: 148%
Mus musculus [14]
  ED50: 6.3 mg/kg
Mus musculus [15]
  Ratio: 0.4
[16]
  Ki: 0.552 µM
[17]
  IC50: 0.917 µM
Rattus norvegicus [20]
  Drug discrimination effect: 0%
Rattus norvegicus [39]
  Drug discrimination effect: 25%
Rattus norvegicus [40]
  Drug discrimination effect: 88%
Rattus norvegicus [41]
  Drug discrimination effect: 25%
Rattus norvegicus [21]
  ED50: 7.27 mg/kg
[23]
  IC50: > 100 µM
